What was measured:
[1] = target: T1, Estrogen receptor (Mus musculus) (UniProt O08537+P19785); assay: Anti-estrogenic effect in uterotrophic assay in immature mice at 5 ug dose; type: functional
Outline: (§1)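 Immature female NMRI mice (10–12 g, 20 days old, 10 per group) given test compound sc daily for 3 days in olive oil (0.1 mL/mouse), dose per animal per day, with estrone stimulating uterine growth. Uteri removed 24 h after last injection, Bouin-fixed, dried and weighed. Read-out is % inhibition of estrone-stimulated uterine growth.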

[2] = target: T1, Estrogen receptor (Mus musculus); assay: Estrogenic effect in uterotrophic assay in immature mice at 100 ug dose; type: functional
Outline: (§2)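 Immature female NMRI mice (10–12 g, 20 days old, 10 per group) injected sc daily for 3 days with compound in olive oil (0.1 mL/mouse), dose per animal per day. Uteri removed 24 h after last dose, Bouin-fixed, dried, weighed. Effect = uterus dry weight (mg)/body weight (g) × 100. Activity = (E_T − E_V)/(E_S − E_V) × 100, with estrone 0.4 μg standard as 100%.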

[3] = target: T1, Estrogen receptor (Mus musculus); assay: Estrogenic effect in uterotrophic assay in immature mice at 1 ug dose; type: functional; outline: as §2
Mus musculus = assay: In vivo inhibition of hormone-dependent MXT mammary tumor in mice; type: functional
Outline: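 BDF1 mice bearing transplanted hormone-dependent MXT mammary tumor (line 3.2). From day 1 after transplantation, compounds given sc 3 times weekly in olive oil (0.1 mL/mouse) for 6 weeks, at doses equimolar to 3 × 8 mg/kg per week. Tumors excised, washed in 0.9% NaCl, blotted, weighed. T/C % = treated/solvent-control tumor weight × 100, mean of 10 animals. Mann–Whitney–Wilcoxon U test, α ≤ 0.05.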

[4] = target: T1, Estrogen receptor (Mus musculus); assay: In vivo inhibition of uterine growth in hormone-dependent MXT mammary tumor bearing mice; type: functional, organism-based
Outline: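 MXT tumor-bearing BDF1 mice dosed sc 3 times weekly for 6 weeks in olive oil at doses equimolar to 3 × 8 mg/kg per week. Uterotrophic effect measured at end of therapy. T/C % = treated/solvent-control uterotrophic effect × 100, mean of 10 animals. U test (Wilcoxon, Mann, Whitney), α ≤ 0.05.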

[5] = target: T1, Estrogen receptor (Mus musculus); assay: Estrogenic effect in uterotrophic assay in immature mice at 5 ug dose; type: functional; outline: as §2
[6] = target: T1, Estrogen receptor (Mus musculus); assay: Estrogenic effect in uterotrophic assay in immature mice at 25 ug dose; type: functional; outline: as §2
[7] = target: T1, Estrogen receptor (Mus musculus); assay: Anti-estrogenic effect in uterotrophic assay in immature mice at 1.0 ug dose; type: functional; outline: as §1
[8] = target: T1, Estrogen receptor (Mus musculus); assay: Anti-estrogenic effect in uterotrophic assay in immature mice at 25 ug dose; type: functional; outline: as §1

T1 sequence (O08537 whole entry, looked up): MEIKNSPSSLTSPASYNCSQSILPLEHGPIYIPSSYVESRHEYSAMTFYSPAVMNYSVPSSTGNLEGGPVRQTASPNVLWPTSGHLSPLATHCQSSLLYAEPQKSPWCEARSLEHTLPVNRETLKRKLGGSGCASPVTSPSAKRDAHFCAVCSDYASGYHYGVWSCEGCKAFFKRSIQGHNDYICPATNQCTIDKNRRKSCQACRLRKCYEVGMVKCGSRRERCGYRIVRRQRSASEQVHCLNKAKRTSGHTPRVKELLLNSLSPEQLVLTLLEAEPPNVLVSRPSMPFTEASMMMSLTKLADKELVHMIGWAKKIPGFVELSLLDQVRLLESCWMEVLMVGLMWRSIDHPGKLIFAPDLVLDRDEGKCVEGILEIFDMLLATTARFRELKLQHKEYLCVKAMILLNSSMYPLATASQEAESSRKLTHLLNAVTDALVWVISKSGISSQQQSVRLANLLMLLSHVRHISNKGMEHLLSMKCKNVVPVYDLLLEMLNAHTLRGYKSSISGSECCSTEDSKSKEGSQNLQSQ
T1 sequence (P19785 whole entry, looked up): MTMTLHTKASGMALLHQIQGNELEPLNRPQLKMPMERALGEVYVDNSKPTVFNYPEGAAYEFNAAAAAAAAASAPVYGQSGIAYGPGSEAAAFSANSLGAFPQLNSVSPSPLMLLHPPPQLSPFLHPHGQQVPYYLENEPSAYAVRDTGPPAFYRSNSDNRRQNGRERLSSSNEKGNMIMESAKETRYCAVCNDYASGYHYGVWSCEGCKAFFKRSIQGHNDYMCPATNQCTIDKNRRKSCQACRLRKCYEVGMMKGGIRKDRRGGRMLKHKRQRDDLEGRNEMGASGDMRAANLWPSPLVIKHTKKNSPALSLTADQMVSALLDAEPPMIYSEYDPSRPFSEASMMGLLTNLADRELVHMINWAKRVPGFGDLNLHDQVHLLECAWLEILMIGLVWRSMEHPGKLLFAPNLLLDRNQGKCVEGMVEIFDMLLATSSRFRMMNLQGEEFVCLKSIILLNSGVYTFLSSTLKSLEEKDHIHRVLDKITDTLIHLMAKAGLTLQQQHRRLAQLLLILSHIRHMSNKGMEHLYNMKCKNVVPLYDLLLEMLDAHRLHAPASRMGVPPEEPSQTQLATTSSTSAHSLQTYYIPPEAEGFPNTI

Row | Structure (SMILES) | inhibition [1] | Activity [2] | Activity [3] | T/C (Mus musculus) | T/C [4] | Activity [5] | Activity [6] | inhibition [7] | inhibition [8]
1 | CCC(c1ccccc1)C(c1ccc(OC(C)=O)cc1)c1ccc(OC(C)=O)cc1 (stereo not drawn) | 0% | 83 | 17 | 69.1% | 73.7% | 42 | 79 | 27% | 
2 | CCCC(=C(c1ccc(OC(C)=O)cc1)c1ccc(OC(C)=O)cc1)c1ccccc1 | 0% | 114 | 31 | 61.1% | 93.3% | 42 | 90 | 19% | 
3 | CCC1(c2ccccc2)OC1(c1ccc(OC(C)=O)cc1)c1ccc(OC(C)=O)cc1 (stereo not drawn) | 5% | 60 | 2 | 78.9% | 77.9% | 2 | 33 | 23% | 0%
4 | CC/C(=C(\c1ccccc1)c1ccc(OCCN(C)C)cc1)c1ccccc1 [TAMOXIFEN] |  |  |  | 9.8% |  |  |  |  | 
5 | CC(=O)Oc1ccc(C(=C(c2ccccc2)C(C)C)c2ccc(OC(C)=O)cc2)cc1 | 0% | 117 | 60 | 0.2% | 128% | 87 | 100 | 0% | 
6 | CCC(=C(c1ccc(OC(C)=O)cc1)c1ccc(OC(C)=O)cc1)c1ccccc1 | 0% | 107 | 37 | 0.4% | 124% | 72 | 98 | 0% | 
7 | CC(=O)Oc1ccc(C(=C(CC(F)(F)F)c2ccccc2)c2ccc(OC(C)=O)cc2)cc1 |  | 86 | 62 | 43.1% | 128% | 140 | 108 | 0% | 
8 | CC(=O)Oc1ccc(C(=Cc2ccccc2)c2ccc(OC(C)=O)cc2)cc1 | 0% | 116 | 11 | 64.3% | 54.8% | 13 | 99 | 26% | 
9 | CC(=O)Oc1ccc(C(=C(C)c2ccccc2)c2ccc(OC(C)=O)cc2)cc1 |  | 78 | 125 | 0.3% | 120% | 108 | 83 |  | 
